Consider 48 sequences from the EternaBench riboswitch data.

The series has as its system MS2 coat protein. Nature of the series: apparent Kd, MS2 coat protein; higher = weaker binding; RNA-MaP array; FMN 200 µM where present. An outline of the steps: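 Apparent Kd: the median of filtered binding-curve fits from single clusters. Designs were transcribed on Illumina sequencing-chip clusters by stalled E. coli RNA polymerase and titrated with SNAP-549-labelled MS2 coat protein from 0.7 or 1.5 nM, doubling to 3 µM, in 100 mM Tris-HCl pH 7.5, 80 mM KCl, 4 mM MgCl2, BSA, DTT, yeast tRNA and Tween-20. Each series ran without and then with constant ligand, and green signal was normalised to red-channel RNA signal and control-cluster median Fmax.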

Where [1] appears, read: designed as: ON switch for flavin mononucleotide, no ligand.
Where [2] appears, read: ligand present: flavin mononucleotide, designed as: ON switch for flavin mononucleotide.
[3] abbreviates: designed as: OFF switch for flavin mononucleotide, no ligand.
Where [4] appears, read: ligand present: flavin mononucleotide, designed as: OFF switch for flavin mononucleotide.

What is called apparent Kd is a dissociation constant that holds for the conditions of the assay. For “GGGUACAUCAGAGGAUAUCAUGUAAAUACAUGAGGAUCACCCAUGUCGAUGGAGACAUCGGAGAUUGAGAAGGCCGAUGUACCG”, the “apparent Kd” value came out at 292 nM under setting [1] and 13.4 nM under setting [2].

Consider “CCGCAGUGUCUUCAGAAGACAUGAGGAUCACCCAUGUACCAGGAGGAUAUAGUGCGCUUUCCGCGCUAGAAGGCUUGGAUAUAG”, for which the “apparent Kd” value under setting [3] amounted to 115 nM and the “apparent Kd” value under setting [4] stood at 70.8 nM.

In the case of “GCGUGACGGUGCGCGAGUGGACGGAGAAGGCAGACAUGAGGAUCACCCAUGUGAGCCUGCUAUUCUGAGGAUAUCCGUUCGCAC”, the “apparent Kd” value was 32.5 nM under setting [3] and 150 nM under setting [4].

Regarding “CGCUCAAGAGAGAAGGAUAGAGUCAGAAGGCGUUACAUGAGGAUCACCCAUGUAUAGUAGUGUAACGAGGAUAUGAAAUGAGCG”, the “apparent Kd” value by setting is: under setting [3], 194 nM; under setting [4], 250 nM.

Regarding “UGCGUACAAGCGGACAUGAGGAUCACCCAUGUAGUCUUAUGCGAGGAUAUCGGGAAGGAGGAUUCCGAGAAGGUGCGGUGAGCC”, the “apparent Kd” value under setting [1] was 17.5 nM and the “apparent Kd” value under setting [2] was 15.2 nM.

On to “GGAUAGGACAGAGGAUAUACGUGCUACAGAUACUAGCAAAAUUUCCUCACAUGAGGAUCACCCAUGUAGAAGGCUGUCCUAUCG”, for which the “apparent Kd” value worked out at 19.3 nM under setting [3] and 405 nM under setting [4].

“UUGGUUGUCGUAGGAUAUGUAGGAUAUUCCUACAUGAGGAUCACCCAUGUUCGCAUGGAAGAAGGACGGAAGGACGAUGACCAA”: the “apparent Kd” value reads like this: under setting [1], 233 nM; under setting [2], 153 nM.

As for “UGCUAGGAUGGGUCUAAUGGACCGCAGGAUAUGCUUGUACAUGAGGAUCACCCAUGUAACAUUGUGCAGAAGGGUGGAUCCACG”, the “apparent Kd” value under setting [1] is 65.6 nM and the “apparent Kd” value under setting [2] amounted to 11.6 nM.

For “AGCGUGUAAGGAUAUACGUCGGAUAGCGAAUACUGUCCCUAGUAGAAGGUACAUGAGGAUCACCCAUGUGUCCA”, the “apparent Kd” value amounted to 23.9 nM under setting [3] and 51.8 nM under setting [4].

On to “CUAUGCGGAAUAGGAUAUUCAUUCAUGAGGAUAGAAGAAGGGUUACAUGAGGAUCACCCAUGUAUACACAUGAGGAUCCCUUAG”, for which the “apparent Kd” value stood at 150 nM under setting [3] and 156 nM under setting [4].

“AACGGAAUGUAGAAGGGUGACAUGAGGAUCACCCAUGUUCACAUGCGUAUUAAAGUAUGUGAACCACAGGAUAUACUGUCCGUG”: the “apparent Kd” value is, setting by setting: under setting [1], 56.8 nM; under setting [2], 130 nM.

In the case of “AAACCGCUAGGAUAUACGAAAUAAAACUCUGUACUUGAGGUACAUGAGGAUCACCCAUGUAGAAGGAGCUCGGA”, the “apparent Kd” value under setting [3] was 119 nM and the “apparent Kd” value under setting [4] turned out to be 229 nM.

With “GUAACAUGAGGAUCACCCAUGUAUAGAACGCUUAAUAGAUCUGAGGAUAUACUAGAAUUUACGUAGUAGAAGGCAGUGGGUACA”, the “apparent Kd” value by setting is: under setting [1], 35.9 nM; under setting [2], 26.9 nM.

Turning to “UAAUAAUUAUGAGGAUAUAUACAACAUGAGGAUCACCCAUGUACCCAUGUAGUAGAAGGCAUAUUUUUAGUUAAUAACACAACU”, the “apparent Kd” value by setting is: under setting [1], 71.3 nM; under setting [2], 30 nM.

With “GGACGUCACAUUUACAUGAGGAUCACCCAUGUCGAAAGACAUGAGGAUAUGCUACCUAAUUGGUAGCAGAAGGCAUGGACGUCC”, the “apparent Kd” value is 408 nM under setting [1] and 228 nM under setting [2].

As to “CGAUAUAUGAAGGGCGAACGCGCACAUGAGGAUCACCCAUGUAGAAGGCGGUCCGCAACGCGGAUCGAGGAUAUAUAGUAUACG”, the “apparent Kd” value is 27.5 nM under setting [3] and 30.7 nM under setting [4].

For the sequence “CAGACACAUCUAGGAUAUGGUGAUGCUCAAAACACAUGAGGAUCACCCAUGUAGCCUGUGUAUAAUCAGAAGGAGAACCGUGUA”, the “apparent Kd” value under setting [1] was 84.6 nM and the “apparent Kd” value under setting [2] was 500 nM.

Turning to “ACAGUAUAUGUAGGAUAUCAUUGGUUAGGUAGGUGAGAAGGGCAUAGUACAUGAGGAUCACCCAUGUGUUGGUCCUCGCAGAAA”, the “apparent Kd” value turned out to be 376 nM under setting [3] and 252 nM under setting [4].

As for “UUUGUAAUGUCAGGAUAUUUUAUAAGUCAUACUGAAGAAGGGAUAAUUAUACUCAUGUACAUGAGGAUCACCCAUGUUAAAUAU”, the “apparent Kd” value worked out at 43.6 nM under setting [1] and 33.6 nM under setting [2].

For the sequence “CCGGCUGCUGUGAGGAUAUGCCUGUGGGUCCGCGGGCAGAAGGCACAUGAGGAUCACCCAUGUCCUGCGGUCCC”, the “apparent Kd” value is, setting by setting: under setting [3], 27.1 nM; under setting [4], 28.3 nM.

Regarding “AGUAUGCACGCAGGAUAUACAUGAGGAUCACCCAUGUGGAACAGUGUAGUACUAGUUGAUCCUCAGUAGAAGGGCGGUCGAAUA”, the “apparent Kd” value under setting [3] is 44.2 nM and the “apparent Kd” value under setting [4] was determined as 56.6 nM.

In the case of “AAUACACAUGAGGAUCACCCAUGUCAGGAUAUGCGGAAUAAGACUUUGGUCGAUAAAUGUAGAAGGGACGUUUA”, the “apparent Kd” value stood at 34.3 nM under setting [3] and 33.4 nM under setting [4].

For “CAGACCGGCGCAGGAUAUGUCGACAUGAGGAUCACCCAUGUAAGCCUCGUCUGGUCCGGUGUGUGACAGAAGGGUGUCGGCCAA”, the “apparent Kd” value runs as follows: under setting [3], 13.1 nM; under setting [4], 38.1 nM.

On to “CUAGACAGAUCAGGAUAUCAUCGCAUGGUGCAUCCCUGUGAUUACAUGAGGAUCACCCAUGUGGAUGAGAAGGGAUUACUAUGU”, for which the “apparent Kd” value was determined as 31.9 nM under setting [3] and 10.7 nM under setting [4].

As to “GGAUAGGACAGAGGAUAUACGUGCUAGAGAUACUAGCAAAAUUUCCUCACAUGAGGAUCACCCAUGUAGAAGGCUGUCCUAGCG”, the “apparent Kd” value under setting [3] is 15.7 nM and the “apparent Kd” value under setting [4] was found to be 376 nM.

As to “UCGUUUAUACAAGGAUAUCAAUUAUAGCUAAAUUUAACAUGAGGAUCACCCAUGUAACUAUGGAGUGAGAAGGUGUAAUGACUU”, the “apparent Kd” value by setting is: under setting [1], 401 nM; under setting [2], 251 nM.

“UGUAUUAUCGGAGGAUAUCGAUAUCAAACAUGAGGAUCACCCAUGUUGAGGAUCACCCAUGUCCACGAGAAGGCCGGCGUACUC”: the “apparent Kd” value by setting is: under setting [1], 25.7 nM; under setting [2], 26.4 nM.

Take “CACAUUUUAACAGGAUAUGUAUGGUUGCUUAUUAUUGCAAAUUCAAUUAUUACAGAAGGGUUAUACAUGAGGAUCACCCAUGUG”: the “apparent Kd” value under setting [1] came out at 26.5 nM and the “apparent Kd” value under setting [2] was 16.8 nM.

On to “GGCUACGUUUCGUAGCAGCUAGGUGAGGAUAUUCAAUUUUUCACAUGAGGAUCACCCAUGUAUGUGAAGAAGGCGCCUAGAAAA”, for which the “apparent Kd” value under setting [1] came to 11.7 nM and the “apparent Kd” value under setting [2] was 4.83 nM.

As to “GGUGAAGCAGGAUAUGUGCCGAUAUACAUGAGGAUCACCCAUGUCAUGUAGGAACCGCGUAUAGAAGGGCUUCACC”, the “apparent Kd” value worked out at 39.2 nM under setting [3] and 67.1 nM under setting [4].

For the sequence “CAGCGAUAGCUGAACAAUCUAUCUGAGGAUAUUCAUAAAACAUGAGGAUCACCCAUGUAAAAUUGGGAGAAGGCAGAUAGAUUG”, the “apparent Kd” value under setting [1] worked out at 12.6 nM and the “apparent Kd” value under setting [2] turned out to be 4.69 nM.

Take “UAUAUAUAGGCAGGAUAUACAUGUAUAUAUAAUUUUUUAUAUAUUAUUACAUGAGGAUCACCCAUGUAGAAGGGCCAUAUUAUA”: the “apparent Kd” value is 34.8 nM under setting [3] and 51 nM under setting [4].

“CGGGUCUGAGGAUAUCCAUCUUCAUACAUGAGGAUCACCCAUGUUUACCUUUGGGUUCCUGGAGAAGGCAGUUUUC”: the “apparent Kd” value under setting [3] was found to be 74.9 nM and the “apparent Kd” value under setting [4] amounted to 78.4 nM.

For the sequence “UUUUAAUAAGAGAAGGAGCACUACAUGAGGAUCACCCAUGUGUUAGUAGUUAGGAUAUUUAAUAACAUGAGGAUCACCCAUGUA”, the “apparent Kd” value reads like this: under setting [1], 167 nM; under setting [2], 74.2 nM.

As to “AUAAAACAUGAGGAUCACCCAUGUAAUAAGAACCGAGGAUAUGGAAAUAAUAAUAAUAAACCAGAAGGUGGUGAUC”, the “apparent Kd” value reads like this: under setting [1], 146 nM; under setting [2], 326 nM.

In the case of “CCCUCACAUGAGGAUCACCCAUGUCAGGAUAUUCAAAGCGCAAAUGCGCCAAAUGCAGGAAGAAGGGACGUGCC”, the “apparent Kd” value under setting [3] was 15.1 nM and the “apparent Kd” value under setting [4] was determined as 20.5 nM.

Regarding “UUGAAUCGAAACAUGAGGAUCACCCAUGUGUCGUAAUUGACAUAGGAUAUGUAUAUACUUUUAUAAUAGAAGGAUGACGAUACU”, the “apparent Kd” value reads like this: under setting [1], 9.09 nM; under setting [2], 7.94 nM.

Regarding “CUGGGAUCAGUAGGAUAUGCCGGACAUGAGGAUCACCCAUGUAAGGCGUGCUUCCCUCGCGUGCGGCAGAAGGGCUGCAUCACA”, the “apparent Kd” value was determined as 32.7 nM under setting [3] and 35.4 nM under setting [4].

Turning to “GUGUACAGAGGAUAUAUAUGGGCAUGGAAACAUGCAACUUCACAUGAGGAUCACCCAUGUAGAAGGCUGUACAC”, the “apparent Kd” value is, setting by setting: under setting [3], 27.3 nM; under setting [4], 182 nM.

As for “GAGCGAAAGCUCAAUGUCGAUAGCAGAAGGACAUCCAACAACAUGAAAACAUGAGGAUCACCCAUGUAGGAUAUGCUAUCGACU”, the “apparent Kd” value came to 6.8 nM under setting [3] and 7.4 nM under setting [4].

In the case of “AAAAAGUGAGGAUAUCGAAAAAAAAAAAAAAAAAAAAAAAACGAGAAGGCACAUGAGGAUCACCCAUGUAAAAA”, the “apparent Kd” value reads like this: under setting [3], 35.8 nM; under setting [4], 44.9 nM.

In the case of “UAUAUGUCAGGAUAUCGAUUGGAAUGGAAUUUAGUUUUGGUCGAGAAGGGACAUGAGGAUCACCCAUGUUUUUC”, the “apparent Kd” value by setting is: under setting [3], 38.7 nM; under setting [4], 215 nM.

With “GGACAUUUACAGAAGGGCAAGUUAGAUCGUGGAUAACACGAUCUGACUUGCAGGAUAUGUUGAACAUGAGGAUCACCCAUGUCC”, the “apparent Kd” value under setting [1] was found to be 12.9 nM and the “apparent Kd” value under setting [2] is 10.8 nM.

Turning to “GGAUGACAAAGUCAUCCAUUACGAACAUGAGGAUCACCCAUGUAGGAUAUGCUACUCAAAGAGUAGCAGAAGGACAUGUGUCUU”, the “apparent Kd” value under setting [3] is 31.2 nM and the “apparent Kd” value under setting [4] came to 149 nM.

As for “UAAAUACAUGAGGAUCACCCAUGUGAGGAUAUCCGAUGAUUCGGAGAAAGGACCCGUUGGAGAAGGCAUAGGGC”, the “apparent Kd” value runs as follows: under setting [3], 27.1 nM; under setting [4], 21 nM.

On to “AUAUAUACCCAGAAGGUGCCAGCGAGAGCUGCACAUGAGGAUCACCCAUGUUGUCGGUGACGACGCAAGGAUAUGGGUAUAUAU”, for which the “apparent Kd” value reads like this: under setting [1], 25.2 nM; under setting [2], 7.86 nM.

On to “AGUAACAGAGGAUAUACUGUUUUAUGUGUUUAUUGUUUUAAACAUGAGGAUCACCCAUGUAGAAGGCUGAAUAA”, for which the “apparent Kd” value under setting [3] worked out at 30.9 nM and the “apparent Kd” value under setting [4] was found to be 26.9 nM.

Turning to “GUAUCGUAUGUGAGGAUAUAUUUGUCCUUGGAUUUGUAGAAGGCACAUGAGGAUCACCCAUGUCCUAGUGGUCC”, the “apparent Kd” value is, setting by setting: under setting [3], 35.1 nM; under setting [4], 34.9 nM.
